Test: Toxicity liver stage against HepG2, at 10uM
Assay type: cell-based
Set-up: test concentration 10 uM, cell line HepG2-A16-CD81EGFP
Details: human, HepG2-A16-CD81EGFP cells; read-out: INHIBITION
Method in brief: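 Uninfected HepG2-A16-CD81EGFP cells, 3 × 10^3 per well, 1536-well, plated on prespotted compound at 10 μM final, parasite-free screening media added to match infected plates; puromycin 10 μM positive, DMSO 0.5% negative; run in parallel with 48 h PbLuc assay at 37 °C, 5% CO2; viability by CellTiter-Glo luminescence, normalized to controls.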

Row | Compound | cytotoxicity at 10 µM
1 | CN1C[C@@H]2COC[C@]2(C(=O)NCCc2cccs2)C1 | 8.1%
2 | COCC(C)NC(=O)N1CCN(S(C)(=O)=O)CC1 (configuration not stated) | -6.53%
3 | Cc1cc(-c2cnc(N3CCCC3)nc2C(C)C)on1 | 5.14%
4 | Cc1nc(C)c(CC(=O)NCc2cccnc2OC2CCCC2)c(=O)[nH]1 | -5.87%
5 | Cc1cc(-c2nc(-c3cccc(CN4CCOCC4)c3)no2)no1 | -7.33%
6 | CN(CCS(=O)(=O)c1cc(Cl)ccc1Cl)CC(N)=O | 4.65%
7 | CN(CCN1CCOC1=O)CC(=O)Nc1ccc(Cl)c(C(F)(F)F)c1 | -46.5%
8 | Cc1oc(-c2ccccc2)nc1CN1CCC(c2ccnn2C)CC1 | 15.6%
9 | CCc1nc(C2CCCN2Cc2nnc(C3CC3)o2)no1 (configuration not stated) | -13.2%
10 | c1ccc(-c2noc(CN3CCc4cncnc4C3)n2)nc1 | -2.97%
11 | CC(O)(CCc1ccccc1)CNC(=O)c1ccc(F)cc1 (configuration not stated) | -70.3%
12 | COCCOc1ccnc(-c2noc([C@@H]3CCCN3CC(C)C)n2)c1 | -8.64%
13 | COCCN1CCN(Cc2cnc(C3(C)CCCCO3)nc2)CC1 (configuration not stated) | 1.16%
14 | Fc1cccc2c1CCC2NCc1cnc(N2CCOCC2)nc1 (configuration not stated) | 5.42%
15 | O=c1[nH]c(CN2CCCC(Cn3cncn3)C2)nc2ccccc12 (configuration not stated) | -12.4%
16 | Cc1cc(CN(C)C(=O)NC2CCN(Cc3ccccc3)C2)no1 (configuration not stated) | -0.421%
17 | Cn1cccc1C(=O)N1CCn2nnc(COc3cccnc3)c2C1 | -69.7%
18 | CC(C)c1nc(CN(C)C(=O)c2ccc3c(c2)OCO3)cs1 | -1.1%
19 | CCO[C@@H]1CC[C@H]2[C@H]1OCCN2C(=O)c1ccc(OC)c(F)c1 | 15.7%
20 | CN(C(=O)CCc1cccs1)C1CCCN(C2Cc3ccccc3C2)C1 (configuration not stated) | -4.49%
21 | COCCN1CCc2ncnc(N(C)C)c2CC1 | -0.025%
22 | COCC(C)NC(=O)CN1CCC(CO)CC1 (configuration not stated) | -6.16%
23 | CCn1cnnc1CNC(=O)Cc1ccc2c(c1)OCCO2 | -3.27%

Row | Compound | cytotoxicity at 10 µM
24 | c1ccc(Oc2ccc(OC34CCCN(CC3)C4)cc2)cc1 (configuration not stated) | 0.741%
25 | CCC(CNC(=O)c1ccc(F)cc1F)N1CCc2ccccc2C1 (configuration not stated) | 10.9%
26 | Cc1cc(CN2CCC3(CC2)CC(C(=O)O)N(C(=O)C2CC2)C3)oc1C (configuration not stated) | -7.32%
27 | COCCN1CCN(C(C)c2nc(C3CC3)no2)CC1 (configuration not stated) | -8.36%
28 | Cc1ccc(CN2CCn3c(CNS(C)(=O)=O)nnc3C2)s1 | -67.7%
29 | COCCC(=O)N1C[C@H]2CN(Cc3cccnc3)C(=O)[C@H]2C1 | -0.95%
30 | CCc1nc(C2CCCN2C(=O)c2cnc[nH]2)no1 (configuration not stated) | -13.6%
31 | Cn1[nH]c(C2CCC2)c(-c2ccc3c(c2)OCO3)c1=N | -42.3%
32 | Cc1csc([C@@H]2C[C@H]3CN(c4ncc(F)cn4)C[C@H]3O2)n1 | 6.88%
33 | Cc1cc(F)cc2c(NCC(C)(C)C(N)=O)c(C#N)cnc12 | -3.25%
34 | CN(Cc1cccnc1)[C@@H]1CN(Cc2cnn(C)c2)[C@@H]2CCCO[C@H]12 | -2.1%
35 | Cn1cc(S(=O)(=O)NC(=O)C2(c3ccccc3)CCC2)cn1 | -6.85%
36 | CS(=O)(=O)N1C[C@H]2CC[C@@H](C1)N(Cc1cscn1)C2=O | -9.35%
37 | Cc1cccn2c(CNC(C)CCn3cccn3)cnc12 (configuration not stated) | 21.6%
38 | CC(C)(C(N)=O)N1CCN(C(=O)c2ccn(-c3cccc(Cl)c3)n2)CC1 | -13.3%
39 | Cc1cnn(C2CCCN(C(=O)COc3ccc(C(N)=O)cc3)C2)c1 (configuration not stated) | -0.0295%
40 | Cc1csc(C2(NC(=O)CCc3ccncc3)CCCC2)n1 | -12.1%
41 | O=S1(=O)NCC2(CCNCC2)COc2ccccc21 | -2.75%
42 | CCOC(=O)CNC(=O)c1cccnc1Sc1cc(OC)ccc1OC | 1.73%
43 | Cc1nn(C)c(N(C)C)c1CNCc1cccc(OCCN(C)C)c1 | 1.38%
44 | CCOC(=O)CC(C)NC(=O)c1cn(Cc2ccccc2F)nn1 (configuration not stated) | -4.75%
45 | Cc1ccc(C)c(OCCN(C)C(=O)C2CCCN2C(N)=O)c1C (configuration not stated) | -1.01%
46 | CNc1cc2c(nn1)CCN(C(=O)c1ccc(-n3nccc3C)cc1)C2 | -5.44%

Row | Compound | cytotoxicity at 10 µM
47 | Cc1nc(CN2CCC(NS(C)(=O)=O)CC2)co1 | -12.4%
48 | Cc1cn2c(n1)CCC(NC(=O)CNS(C)(=O)=O)C2 (configuration not stated) | -9.84%
49 | COC(C)(C)C(=O)N[C@H]1CN(c2nccnc2N(C)C)C[C@@H]1C(C)C | 4.24%
50 | O=C(CN1CCNC1=O)NCc1ccc2sccc2c1 | 5.05%
51 | CC(C)(C)c1cc(NC(=O)CN2CCCC2Cn2cncn2)on1 (configuration not stated) | 5.91%
52 | CC(C(=O)Nc1ccccc1F)S(C)(=O)=O (configuration not stated) | -5.27%
53 | CCS(=O)(=O)CCN1CCC(N(C)Cc2noc(C(C)C)n2)C1 (configuration not stated) | -5.55%
54 | c1ccc(-c2nc(CN3CCCC(Cn4cncn4)C3)cs2)cc1 (configuration not stated) | -9.53%
55 | Cc1cc(C(=O)N(C)C)c2c(Br)cccc2n1 | -6.4%
56 | c1ccc(-c2nnc3sc(CCN4CCCCCC4)nn23)cc1 | 1.11%
57 | N#Cc1ccc(NCc2cccnc2N2CCC(C(N)=O)CC2)cn1 | -47.9%
58 | Cn1cnnc1C1CCCN(C(=O)NCCn2ccnc2)C1 (configuration not stated) | -2.74%
59 | O=C(c1ccc[nH]1)N1CCN(CC2CCOc3ccccc3C2)CC1 (configuration not stated) | 4.03%
60 | CCS(=O)(=O)NC[C@]12COC[C@H]1CN(Cc1ccccn1)C2 | -72.5%
61 | Fc1cccc(-c2c[nH]c([C@@H]3COCCN3C3CCOCC3)n2)c1 | -1.31%
62 | CCS(=O)(=O)CC(=O)NC(c1ccc(F)cc1)C1CCCC1 (configuration not stated) | 4.57%
63 | CCOC(=O)[C@@H]1[C@@H](O)C(=O)N(C)C12CCN(C(=O)c1ccco1)CC2 | -2.36%
64 | CCOc1cccc(CNc2ccccc2OC)c1O | 0.142%
65 | O=C1CC(c2ccc(C(=O)O)cc2)c2ncn(-c3ccc(Cl)cc3)c2N1 (configuration not stated) | -2.14%
66 | COc1ncc(NCc2ccc(C#N)cc2)cc1C(N)=O | 0.217%
67 | O=C(Cc1cccnc1)N1CCC2(CC1)CCN(C1CCOC1)C2 (configuration not stated) | -2.52%
68 | CCc1ncc2c(n1)CN(Cc1nc(C)c(C)o1)CC2 | 2.92%
69 | CNC(=O)[C@H]1CO[C@H]2CCN(c3ncc(F)cn3)C[C@H]2C1 | -0.0253%

Row | Compound | cytotoxicity at 10 µM
70 | COc1cccc(CSc2nnc(C)n2CC(N)=O)c1 | 3.59%
71 | Cn1nc(CN2CCCC2)c2c1CN(C(=O)c1cnccn1)CC2 | -147%
72 | COc1cc(N2CC[C@@H](O)[C@@H]2Cc2ccncc2)ncn1 | -84.5%
73 | CC(C)CN(Cc1nc2c(cnn2C)c(=O)[nH]1)C(C)C | -9.96%
74 | CC(C)(C)c1noc(-c2nc3c([nH]2)CCCNC3=O)n1 | -3.83%
75 | CN1CCCN(C(=O)c2cc3c(s2)CCN3C(=O)C2CC2)CC1 | 6.74%
76 | Cc1cnc(CN(C)C2CCN(Cc3nc4ccccc4s3)C2)o1 (configuration not stated) | -7.97%
77 | Cn1cc(C2(C)CN(C(=O)Nc3ccccc3F)CCO2)cn1 (configuration not stated) | -5.23%
78 | c1ccc(-n2cc(CNC3CCc4ncnn4C3)nn2)cc1 (configuration not stated) | -4.01%
79 | Cc1cnn(CC2CN(CCCc3nc4ccccc4o3)CCO2)c1 (configuration not stated) | -2.45%
80 | Cc1ccc(C#N)c(N2CCC(c3nccn3Cc3cscn3)CC2)n1 | -6.96%
81 | C=Cc1cccc(CN2C[C@@H](CN(C)CC)[C@@H](CO)C2)c1 | -6.63%
82 | Cc1cc(C2CCCN2C(=O)CN2CC3(CCNCC3)OC2=O)on1 (configuration not stated) | 16.4%
83 | Cc1cccc(OCCC(=O)NCC2CN(C)CCO2)c1C (configuration not stated) | -6.3%
84 | COc1c(NC(=O)N(C)CCOc2ccc(F)cc2)c(C)nn1C | 1.4%
85 | CC(O)CN1CCN(C(=O)CN(C)c2cnccn2)CC1 (configuration not stated) | 2.53%
86 | CC[C@@H](Cn1ncc2ccccc2c1=O)NC(=O)c1cnccn1 | 6.4%
87 | N#Cc1cccc(CNCCC(=O)N2CCc3sccc3C2)c1 | 1.04%
88 | COc1ccc(C(O)CNC(=O)NCc2nc(C)cs2)cc1 (configuration not stated) | -3.54%
89 | CN(C)CCN1CCO[C@H]2CN(C(=O)C3CCOCC3)C[C@H]21 | 1.58%
90 | Cn1nnnc1SCC1(O)CCCCC1 | 1.06%
91 | Cc1nc(CNCc2ccc(N3CCN(C)CC3)nc2)cs1 | -5.33%
92 | CN(c1ncccc1C#N)C1CCN(CCc2ccncc2)CC1 | 28.7%

Row | Compound | cytotoxicity at 10 µM
93 | CN(C)C(=O)CN1CCO[C@H]2CN(c3ccccn3)C[C@H]21 | 8.16%
94 | CCOC(=O)[C@H]1CNC[C@@H]1C(=O)OCC | 6.1%
95 | CCCC(=O)Nc1sc(C(=O)OCC)c(C)c1C#N | 8.29%
96 | O=C(C1CC=CC1)N1CCC2(CC1)CNCCO2 | 1.46%
97 | COc1ccc(-c2cn(CCSc3ncn[nH]3)nn2)cn1 | 3.36%
98 | CCCn1cnnc1CNC(=O)CC1C(=O)NCCN1C(C)C (configuration not stated) | 0.445%
99 | COC(=O)[C@H](C)NC(=O)c1cnc(Cc2ccc(F)cc2)s1 | -10.9%
100 | CNC(=O)c1cn(C(C)(C)C)c2ncccc12 | -7.85%
101 | Cn1cc(CN2CCc3ncn(C)c3C2COCc2cccnc2)cn1 (configuration not stated) | 6.86%
102 | Cc1ccc(Cl)cc1NS(=O)(=O)c1cc(C(N)=O)n(C)c1 | 3.8%
103 | CCC(CC)c1cc(CNC(=O)N2CCOC(C)C2)on1 (configuration not stated) | 0.433%
104 | CN1C(=O)C(c2ccccc2)CC12CCN(CCO)CC2 (configuration not stated) | 5.12%
105 | Cc1ccccc1NCc1nc2n(n1)CCCCC2 | 4.7%
106 | Clc1cncc(NCc2cccc(OCCN3CCOCC3)c2)n1 | 9.71%
107 | O=C(NCC1CC1)[C@H]1CN(Cc2nccs2)C[C@H]2OCC[C@@H]12 | -109%
108 | CC(C)(C)CN1CCCC(c2nccnc2Nc2cnccn2)C1 (configuration not stated) | 5.37%
109 | CCc1cc(NC2CCS(=O)(=O)C2)nc(N2CCCCC2)n1 (configuration not stated) | -3.15%
110 | CN1C(=O)CC(C(=O)O)C12CCN(Cc1ccc(F)c(Cl)c1)CC2 (configuration not stated) | 0.998%
111 | O=C1NCCCCC1NC(=O)N1CCc2ccccc21 (configuration not stated) | -0.734%
112 | CN1CCN(C(=O)c2cc(C#N)cn2C)c2ccccc2C1 | 5.45%
